Measurements from ChEMBL document CHEMBL2010762, “Synthesis of novel 9-O-N-aryl/aryl-alkyl amino carbonyl methyl substituted berberine analogs and evaluation of DNA binding aspects” (Bioorg Med Chem, 2012).
Calls of active or inactive are those of the source. The rule behind the calls is not given here.

Tests used:
Assay type in all cases: nucleic-acid assay
Details in all cases: Bos taurus
Nucleic Acid [1] = assay: Binding affinity to calf thymus DNA assessed as fluorescence quenching by fluorescence spectroscopy analysis
Procedure, shortened: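 Ferrocyanide quenching of alkaloid fluorescence, free and bound to CT DNA, at constant P/D (base pair/alkaloid). KCl and K4[Fe(CN)6] solutions were mixed in different ratios at fixed total ionic strength in 10 mM CP buffer pH 7.0. Intensity was read against rising ferrocyanide. Stern–Volmer quenching constant (Ksv). At least four measurements were averaged per set.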

Nucleic Acid [2] = assay: Binding affinity to calf thymus DNA in citrate-phosphate buffer at pH 7 assessed as change in viscosity by hydrodynamic method
Procedure, shortened: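 Relative viscosity of CT DNA in 10 mM CP buffer pH 7.0 at 20 °C with increasing alkaloid (varying D/P), mixed by slow nitrogen bubbling. Flow times were measured in triplicate to 0.01 s. Contour length increase (L/Lo) was plotted against r.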

Nucleic Acid [3] = assay: Binding affinity to calf thymus DNA assessed as change in melting temperature by thermal denaturation assay
Procedure, shortened: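 CT DNA alone or with alkaloid, 10 mM citrate-phosphate buffer pH 7.0. Absorbance at 260 nm was followed while heating from 20 to 100 °C at 0.5 °C/min in 1 cm quartz cuvettes. ΔTm was taken at saturation.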

Nucleic Acid [4] = assay: Binding affinity to calf thymus DNA in citrate-phosphate buffer at pH 7 by circular dichroism spectral analysis
Procedure, shortened: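 CD spectra of CT DNA titrated with increasing alkaloid in 10 mM CP buffer pH 7.0 at 20 °C. Output is molar ellipticity, [θ] = [θ]obs/10lC.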

| Compound | KSV (Nucleic Acid [1]) [M⁻¹] | Activity (Nucleic Acid [2]) | ΔTm (Nucleic Acid [3]) [°C] | Activity (Nucleic Acid [4]) |
| --- | --- | --- | --- | --- |
| COc1ccc2cc3[n+](cc2c1OCC(=O)NCc1ccccc1)CCc1cc2c(cc1-3)OCO2.[Cl-] | 48 | Active | 14 | – |
| COc1ccc2cc3[n+](cc2c1OC)CCc1cc2c(cc1-3)OCO2.[Cl-] [BERBERINE CHLORIDE] | 90 | Active | 9 | Active |
| COc1ccc2cc3[n+](cc2c1OCC(=O)NCCc1ccccc1)CCc1cc2c(cc1-3)OCO2.[Cl-] | 37 | Active | 12 | – |
| COc1ccc2cc3[n+](cc2c1OCC(=O)Nc1ccccc1)CCc1cc2c(cc1-3)OCO2.[Cl-] | 57 | Active | 15.5 | Active |
